Data reported in ChEMBL document CHEMBL5357044, “Discovery of a dual-acting inhibitor of interleukin-1β and STATs for the treatment of inflammatory bowel disease” (RSC Med Chem, 2024).
Calls of active or inactive are those of the source. No cut-off for these calls is given here.

What was measured:
[1] = Toxicity in mouse assessed as inactive state of animal at 2 mg/kg/day, ip treated for 7 days; type: organism-based; details: in vivo, 168 h, time 7 day
Summary of the method: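 Preliminary tolerability study: mice (n = 2) injected intraperitoneally at 2 mg kg−1 per day for 7 days. General state and activity observed.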

[2] = tested on: Colon; assay: Anti-colitis activity against DSS-induced ulcerative colitis mouse model assessed as decrease in infiltration of inflammatory cells in colon tissue at 0.2 to 0.6 mg/kg, ip treated every 72 hrs for 9 days by H and E staining based analysis; type: functional, organism-based; details: dose 0.2-0.6 mg/kg, time 9.0 day
Summary of the method: (§1)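 Colons were taken on day 9 from 2.5% DSS-fed mice (DSS days 1–7). Dosing was i.p. 0.2 or 0.6 mg kg−1 in 50% PEG300 on days 2, 5, 8. H&E-stained sections imaged at ×20 and scored for inflammatory infiltration, goblet cell depletion and crypt loss.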

[3] = target: NACHT, LRR and PYD domains-containing protein 3 (Mus musculus) (UniProt Q8R4B8); assay: Inhibition of NLRP3 inflammasome activation in mouse J774.A1 cells assessed as reduction in cleaved GSDMD production at 50 to 200 nM pretreated for 1 hr followed by nigericin treatment for 1 hr by Western blot analysis; type: cell-based; details: dose 50-200 nM, time 2.0 hrs
Chain of NACHT, LRR and PYD domains-containing protein 3 (Mus musculus) (Q8R4B8 whole entry, the tested form may be a part): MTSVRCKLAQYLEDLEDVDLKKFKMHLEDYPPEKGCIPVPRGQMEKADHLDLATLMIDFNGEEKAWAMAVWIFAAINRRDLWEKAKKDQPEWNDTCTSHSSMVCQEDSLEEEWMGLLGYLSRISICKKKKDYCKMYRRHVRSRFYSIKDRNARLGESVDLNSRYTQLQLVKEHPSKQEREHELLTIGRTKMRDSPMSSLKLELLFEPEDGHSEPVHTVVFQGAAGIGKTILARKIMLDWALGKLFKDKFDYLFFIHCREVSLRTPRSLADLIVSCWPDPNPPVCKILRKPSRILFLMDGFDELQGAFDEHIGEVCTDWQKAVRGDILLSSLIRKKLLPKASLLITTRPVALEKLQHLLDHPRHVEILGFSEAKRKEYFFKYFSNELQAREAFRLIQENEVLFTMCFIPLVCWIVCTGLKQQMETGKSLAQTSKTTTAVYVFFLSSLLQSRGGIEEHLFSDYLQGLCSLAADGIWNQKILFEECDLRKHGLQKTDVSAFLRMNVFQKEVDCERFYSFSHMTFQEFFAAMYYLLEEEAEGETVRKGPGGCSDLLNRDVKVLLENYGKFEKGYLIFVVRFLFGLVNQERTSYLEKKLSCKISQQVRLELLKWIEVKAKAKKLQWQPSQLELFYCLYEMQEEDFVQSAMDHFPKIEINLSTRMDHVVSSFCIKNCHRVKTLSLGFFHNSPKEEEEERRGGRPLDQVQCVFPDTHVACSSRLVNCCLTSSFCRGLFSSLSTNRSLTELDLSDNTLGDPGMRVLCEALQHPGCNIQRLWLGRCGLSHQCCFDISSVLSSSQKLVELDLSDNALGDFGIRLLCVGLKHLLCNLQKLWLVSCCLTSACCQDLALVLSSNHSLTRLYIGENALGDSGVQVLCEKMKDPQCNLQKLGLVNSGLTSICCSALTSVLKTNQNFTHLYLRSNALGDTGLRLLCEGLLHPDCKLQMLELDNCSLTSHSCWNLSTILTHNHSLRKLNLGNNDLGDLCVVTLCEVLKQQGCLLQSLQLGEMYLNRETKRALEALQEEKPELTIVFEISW
Summary of the method: (§2)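 J774A.1 cells, LPS 1 μg mL−1 for 5 h, compound exposure, nigericin 10 μM 1 h. RIPA lysis with protease inhibitor and BCA quantitation, then SDS-PAGE/PVDF. Blocked 5% milk, primary antibodies overnight at 4 °C, HRP secondaries, ECL detection.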

[4] = tested on: Mus musculus; assay: Anti-colitis activity against DSS-induced ulcerative colitis mouse model assessed as increase in body weight at 0.2 to 0.6 mg/kg, ip treated every 72 hrs for 9 days; type: functional, organism-based; details: dose 0.2-0.6 mg/kg, time 9.0 day
Summary of the method: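 Mice given 2.5% DSS water days 1–7, then water to day 9. Dosing: i.p. 0.2 or 0.6 mg kg−1 in 50% PEG300 on days 2, 5, 8. Body weight and fecal occult blood scored daily. Colon length measured after sacrifice on day 9. Mean ± s.e.m.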

[5] = tested on: Colon; assay: Anti-colitis activity against DSS-induced ulcerative colitis mouse model assessed as increase in crypt architecture in colon tissue at 0.2 to 0.6 mg/kg, ip treated every 72 hrs for 9 days by H and E staining based analysis; type: functional, organism-based; details: dose 0.2-0.6 mg/kg, time 9.0 day; summary of the method: as §1
[6] = target: Nlrp3/Pycard (Mus musculus) (UniProt Q8R4B8+Q9EPB4); assay: Inhibition of NLRP3-ASC interaction in LPS-treated mouse J774.A1 cells at 50 to 200 nM pretreated for 1 hr followed by nigericin treatment for 1 hr by Co-IP assay; type: cell-based; details: dose 50-200 nM, time 2.0 hrs
Chain of Nlrp3/Pycard (Mus musculus) (Q8R4B8 whole entry, looked up): as the sequence (Q8R4B8 whole entry, the tested form may be a part) above
Chain of Nlrp3/Pycard (Mus musculus) (Q9EPB4 whole entry, looked up): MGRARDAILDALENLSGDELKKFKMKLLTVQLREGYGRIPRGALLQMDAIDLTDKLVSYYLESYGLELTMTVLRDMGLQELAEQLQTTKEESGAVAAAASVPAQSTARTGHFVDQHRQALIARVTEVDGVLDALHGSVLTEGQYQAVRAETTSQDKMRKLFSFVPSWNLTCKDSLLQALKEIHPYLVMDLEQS
Summary of the method: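 Primed/treated J774A.1 cells (LPS 1 μg mL−1 5 h, compound, nigericin 10 μM 1 h) lysed on ice 30 min. Precleared with Protein A/G agarose overnight at 4 °C, then primary antibody (IgG control) overnight at 4 °C. Protein A/G added 6 h, beads washed five times with D-PBS, boiled in SDS buffer and western blotted.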

[7] = target: NACHT, LRR and PYD domains-containing protein 3 (Mus musculus, UniProt Q8R4B8); assay: Inhibition of NLRP3 inflammasome activation in mouse J774.A1 cells assessed as reduction in LPS-stimulated IL-1beta level pretreated for 1 hr followed by nigericin treatment for 1 hr by ELISA; type: cell-based
Chain of NACHT, LRR and PYD domains-containing protein 3 (Q8R4B8 whole entry, the tested form may be a part): as the sequence (Q8R4B8 whole entry, the tested form may be a part) above
Summary of the method: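 J774A.1 cells (DMEM, 10% FBS) primed with LPS 1 μg mL−1 for 5 h, compound 1 h, then nigericin 10 μM for 1 h. Supernatant IL-1β by ELISA; IC50 from three separate determinations.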

[8] = target: NACHT, LRR and PYD domains-containing protein 3 (Mus musculus) (UniProt Q8R4B8); assay: Inhibition of NLRP3 inflammasome activation in mouse J774.A1 cells assessed as reduction in caspase-1 p20 subunits release at 50 to 200 nM pretreated for 1 hr followed by nigericin treatment for 1 hr by Western blot analysis; type: cell-based; details: dose 50-200 nM, time 2.0 hrs; summary of the method: as §2
[9] = tested on: Colon; assay: Anti-colitis activity against DSS-induced ulcerative colitis mouse model assessed as decrease in IL-1beta level in colon tissue at 0.2 to 0.6 mg/kg, ip treated every 72 hrs for 9 days by ELISA; type: functional, organism-based; details: dose 0.2-0.6 mg/kg, time 9.0 day
Summary of the method: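 Colitis induced with 2.5% DSS in drinking water on days 1–7, plain water days 8–9. Compound given i.p. at 0.2 and 0.6 mg kg−1 in 50% PEG300 on days 2, 5 and 8. Mice killed on day 9; colon tissue cytokines measured by ELISA. Mean ± s.e.m.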

[10] = target: NLR family CARD domain-containing protein 4 (Mus musculus) (UniProt Q3UP24); assay: Inhibition of NLRC4 inflammasome activation in mouse BMDM cells assessed as reduction in LPS-stimulated IL-1beta level at 50 to 200 nM pretreated for 1 hr followed by FLA-ST Ultrapure treatment for 4 hrs by ELISA; type: cell-based; details: dose 50-200 nM, time 5.0 hrs
Chain of NLR family CARD domain-containing protein 4 (Mus musculus) (Q3UP24 whole entry, the tested form may be a part): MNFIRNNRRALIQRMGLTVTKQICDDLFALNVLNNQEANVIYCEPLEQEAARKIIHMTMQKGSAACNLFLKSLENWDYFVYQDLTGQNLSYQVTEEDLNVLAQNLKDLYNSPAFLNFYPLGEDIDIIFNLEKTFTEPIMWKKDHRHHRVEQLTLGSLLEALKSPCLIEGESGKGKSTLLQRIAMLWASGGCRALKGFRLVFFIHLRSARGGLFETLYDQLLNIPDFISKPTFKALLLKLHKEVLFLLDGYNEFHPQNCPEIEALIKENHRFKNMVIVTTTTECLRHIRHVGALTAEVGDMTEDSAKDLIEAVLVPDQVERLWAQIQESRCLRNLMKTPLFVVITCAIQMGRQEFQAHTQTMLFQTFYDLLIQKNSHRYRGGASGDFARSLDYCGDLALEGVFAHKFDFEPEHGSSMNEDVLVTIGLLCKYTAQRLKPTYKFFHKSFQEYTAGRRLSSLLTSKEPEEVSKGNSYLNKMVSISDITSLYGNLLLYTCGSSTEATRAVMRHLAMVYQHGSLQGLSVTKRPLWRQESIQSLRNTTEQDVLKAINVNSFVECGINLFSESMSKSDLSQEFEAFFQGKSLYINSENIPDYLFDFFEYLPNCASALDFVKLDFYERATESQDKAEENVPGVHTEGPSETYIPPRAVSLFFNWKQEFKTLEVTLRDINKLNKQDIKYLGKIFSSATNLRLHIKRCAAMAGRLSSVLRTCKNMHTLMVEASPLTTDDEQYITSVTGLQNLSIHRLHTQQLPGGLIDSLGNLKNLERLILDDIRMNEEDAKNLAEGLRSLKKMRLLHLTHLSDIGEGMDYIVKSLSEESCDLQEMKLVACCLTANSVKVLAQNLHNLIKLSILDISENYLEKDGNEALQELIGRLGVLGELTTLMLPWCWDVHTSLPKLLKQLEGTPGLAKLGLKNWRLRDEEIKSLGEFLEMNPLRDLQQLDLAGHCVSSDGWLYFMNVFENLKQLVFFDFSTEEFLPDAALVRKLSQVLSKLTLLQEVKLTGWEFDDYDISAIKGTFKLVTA
Summary of the method: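 BMDMs (RPMI 1640, 10% FBS, Glutamax, 20 ng mL−1 M-CSF) primed with 0.5 μg mL−1 LPS for 3 h, then compound for 1 h. Stimulated 4 h with FLA-ST Ultrapure 2.5 μg mL−1 (NLRC4) or poly(dA/dT) 0.25 μg mL−1 (AIM2). IL-1β measured by ELISA.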

[11] = target: T1, Signal transducer and activator of transcription 1 (Mus musculus) (UniProt P42225); assay: Inhibition of STAT1 expression in LPS-treated mouse J774.A1 cells assessed as reduction in STAT1 phosphorylation at 50 to 200 nM treated for 1 hr by Western blot analysis; type: cell-based; details: dose 50-200 nM
T1 sequence (whole entry): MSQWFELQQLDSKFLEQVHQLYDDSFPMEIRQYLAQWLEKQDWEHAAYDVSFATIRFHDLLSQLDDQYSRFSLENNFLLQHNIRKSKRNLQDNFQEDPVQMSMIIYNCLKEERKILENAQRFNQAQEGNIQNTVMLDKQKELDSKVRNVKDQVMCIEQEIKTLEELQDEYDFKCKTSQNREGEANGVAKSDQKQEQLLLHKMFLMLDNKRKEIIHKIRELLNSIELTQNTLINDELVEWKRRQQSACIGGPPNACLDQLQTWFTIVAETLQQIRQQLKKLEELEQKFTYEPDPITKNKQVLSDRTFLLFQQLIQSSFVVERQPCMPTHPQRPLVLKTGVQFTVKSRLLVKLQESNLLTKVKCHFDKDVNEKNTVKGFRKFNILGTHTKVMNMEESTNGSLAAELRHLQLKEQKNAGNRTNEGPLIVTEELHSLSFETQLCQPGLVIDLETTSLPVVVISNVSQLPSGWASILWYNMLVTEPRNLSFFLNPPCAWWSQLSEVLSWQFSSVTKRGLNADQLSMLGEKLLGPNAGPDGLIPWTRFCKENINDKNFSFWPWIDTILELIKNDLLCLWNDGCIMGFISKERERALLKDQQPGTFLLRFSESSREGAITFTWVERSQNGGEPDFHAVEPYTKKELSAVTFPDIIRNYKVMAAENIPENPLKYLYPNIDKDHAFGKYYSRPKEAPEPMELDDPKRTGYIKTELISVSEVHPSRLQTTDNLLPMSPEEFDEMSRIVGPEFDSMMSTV
Summary of the method: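 J774A.1 cells pretreated with LPS and compound, lysed in RIPA. pSTAT1, STAT1, pSTAT3, STAT3, pSTAT5 and STAT5 detected by SDS-PAGE western blot with ECL.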

inhibition [3]: Active | inhibition [6]: Active | IC50 [7]: 130 nM | inhibition [8]: Active | inhibition [10]: inactive | inhibition [11]: Active
SMILES: Cc1cc(/C=C/C(=O)c2ccc(C(=O)N[C@@H](Cc3ccccc3)C(=O)N[C@@H](CC(C)C)B(O)O)cc2)cc(C)c1O
Activity [1]: Toxic | Activity [2]: Active | Activity [4]: Active | Activity [5]: Active | Activity [9]: Active
